Experimental data collected from several papers.
Target: Ephrin type-B receptor 2 (EPHB2, Homo sapiens, UniProt P29323)
One construct used (P29323 19-1055): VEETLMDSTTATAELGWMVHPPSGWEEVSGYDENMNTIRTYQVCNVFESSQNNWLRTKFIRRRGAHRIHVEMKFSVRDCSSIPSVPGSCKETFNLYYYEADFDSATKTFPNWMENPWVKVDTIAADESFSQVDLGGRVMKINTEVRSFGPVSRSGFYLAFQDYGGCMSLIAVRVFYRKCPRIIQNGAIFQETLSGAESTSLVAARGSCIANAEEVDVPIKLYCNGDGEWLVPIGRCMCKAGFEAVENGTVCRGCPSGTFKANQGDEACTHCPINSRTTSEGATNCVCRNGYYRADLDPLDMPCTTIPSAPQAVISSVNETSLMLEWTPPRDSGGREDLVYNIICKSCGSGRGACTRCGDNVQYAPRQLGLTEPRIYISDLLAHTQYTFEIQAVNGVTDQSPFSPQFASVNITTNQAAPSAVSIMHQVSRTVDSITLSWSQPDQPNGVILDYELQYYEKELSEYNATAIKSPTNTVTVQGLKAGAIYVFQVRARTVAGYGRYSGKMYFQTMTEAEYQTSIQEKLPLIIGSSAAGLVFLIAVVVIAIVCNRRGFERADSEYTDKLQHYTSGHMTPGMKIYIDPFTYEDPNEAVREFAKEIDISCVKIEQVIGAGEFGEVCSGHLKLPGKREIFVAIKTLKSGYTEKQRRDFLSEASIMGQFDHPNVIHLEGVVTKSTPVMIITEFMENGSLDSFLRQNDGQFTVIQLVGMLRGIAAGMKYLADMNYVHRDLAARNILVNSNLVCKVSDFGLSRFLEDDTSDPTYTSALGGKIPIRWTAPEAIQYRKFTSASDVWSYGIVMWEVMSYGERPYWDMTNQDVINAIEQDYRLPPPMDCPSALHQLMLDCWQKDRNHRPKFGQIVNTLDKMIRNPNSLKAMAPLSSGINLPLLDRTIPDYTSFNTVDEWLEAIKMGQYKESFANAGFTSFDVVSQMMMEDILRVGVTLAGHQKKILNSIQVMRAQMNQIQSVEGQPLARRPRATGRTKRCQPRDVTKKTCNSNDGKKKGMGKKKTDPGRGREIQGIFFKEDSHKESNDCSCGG

Structure (SMILES) | observed | action | technique | concentration | endpoint | result
O=C(NCc1ncc(C(F)(F)F)cc1Cl)c1ccc2c(c1)C1(CCS(=O)(=O)CC1)[C@H](C1CC1)N2S(=O)(=O)c1ccc(F)cc1 | cell-free assay | – | competition with immobilised ligand | 1 µM | remaining binding | 100%
COc1cccc2c(NCc3ccccc3)nc(-n3c(N)nc4ccccc43)nc12 | target engagement in cells | inhibitor | chemoproteomics | 20 mM | inhibition | 8.3%
Cc1ccc(C(=O)Nc2ccc(CN3CCN(C)CC3)c(C(F)(F)F)c2)cc1C#Cc1cnc2cccnn12 | cell-free assay | – | – | 23.5 nM | remaining signal | 49%
Cc1cc(NC(=O)c2cccc3cc(-c4cccc5[nH]nc(N)c45)ccc23)ccc1F | enzyme activity | inhibitor | – | 0.1 µM | activity vs control | 102%
CN(C)c1ccc(C=C2C(=O)Nc3ccccc32)cc1 | cell-free assay | – | – | 0.5 µM | remaining signal | 86.5%
Cc1cnc(NC2CCOCC2)nc1-n1cnc(C(=O)NC(CN)c2cc(F)cc(Cl)c2)c1 (stereo not drawn) | enzyme activity | inhibitor | radiometric | 1 µM | remaining activity | 96%
CCN(CC)CCNC(=O)c1c(C)[nH]c(/C=C2\C(=O)Nc3ccc(F)cc32)c1C | enzyme activity | inhibitor | – | 0.3 µM | inhibition | 2%
COc1cc2ncnc(Nc3ccc(Oc4ccccc4)c(C)c3C)c2cc1OC | enzyme activity | inhibitor | – | 1 µM | inhibition | 6%
CCCS(=O)(=O)Nc1ccc(F)c(C(=O)c2c[nH]c3ncc(-c4ccc(Cl)cc4)cc23)c1F | enzyme activity | inhibitor | – | 1 µM | inhibition | < 10%
Cc1ccc(Nc2nccc(N(C)c3ccc4c(C)n(C)nc4c3)n2)cc1S(N)(=O)=O | enzyme activity | inhibitor | – | 10 µM | inhibition | 44%
COc1ccc(COc2ccc(Cc3cnc(N)nc3N)cc2OC)cc1 | cell-free assay | – | – | 0.5 µM | remaining signal | 87.4%
CNC(=O)c1cc(Oc2ccc(NC(=O)Nc3ccc(Cl)c(C(F)(F)F)c3)cc2)ccn1 | enzyme activity | inhibitor | – | 10 µM | inhibition | 95%
CCC(=O)N[C@@H]1CC[C@H](C(=O)N(C)c2ccc(-c3nc4ccccc4o3)cc2)C1 | cell-free assay | – | competition with immobilised ligand | 1 µM | remaining binding | 82%
Cn1c(=O)n(-c2ccc(C(C)(C)C#N)cc2)c2c3cc(-c4cnc5ccccc5c4)ccc3ncc21 | enzyme activity | inhibitor | – | 10 µM | remaining activity | 77%
Cc1ccc(NC(=O)c2ccc(CN3CCN(C)CC3)cc2)cc1Nc1nc(-c2cccnc2)cs1 | cell-free assay | – | – | 0.5 µM | remaining signal | 95.3%
FC(F)(F)c1ccc2c(c1)nc(-c1cccnc1)n2C1CC1 | cell-free assay | – | competition with immobilised ligand | 1 µM | remaining binding | 83%
CC(C)(C)c1nc2c(s1)c1nc(N)ncc1c1ccc(NS(=O)(=O)c3c(F)cccc3F)c(F)c12 | enzyme activity | inhibitor | radiometric | 1 µM | remaining activity | 91%
CC(C)(O)c1cncc(-c2nc3ccc(F)cc3n2C2CC2)c1 | cell-free assay | – | competition with immobilised ligand | 1 µM | remaining binding | 99%
COc1cc(Cl)c(C(=O)N[C@@H](CN[C@H]2CC[C@@H](N)CC2)Cc2ccc(C#N)cc2)cc1-c1ccc(CN[C@H](C)c2ccc(C)cc2)o1 | enzyme activity | inhibitor | – | 1 µM | remaining activity | 123%
Nc1ncnc2occ(-c3ccc(NC(=O)Nc4cc(C(F)(F)F)ccc4F)cc3)c12 | cell-free assay | – | – | 20 µM | remaining signal | 0%
C[C@H](c1ccnc(Nc2nc3ccc(-c4cc(N(C)C)ncn4)cc3[nH]2)c1)N1CCN(C(=O)CC(F)(F)F)CC1 | cell-free assay | – | competition with immobilised ligand | 0.1 µM | remaining binding | 93%
CN(C)C1CCN(CC#Cc2nn(C3CCCC3)c3nc(NCc4ccccc4)ncc23)C1 (stereo not drawn) | enzyme activity | inhibitor | FRET | 0.1 µM | inhibition | 3%
CN(C(=O)c1ccccc1)c1cc(N(C)c2ccc3c(c2)CCc2ccc(C(=O)NCCN4CCOCC4)cc2C3=O)ccc1F | cell-free assay | – | competition with immobilised ligand | 1 µM | remaining binding | 82%
CCOc1cc(-c2nncn2C)ccc1Nc1ncc2cc(C)nc(NCC(C)(C)C)c2n1 | enzyme activity | inhibitor | FRET | 1 µM | inhibition | < 15%
COc1cc2ncnc(Nc3ccc(F)c(Cl)c3)c2cc1OCCCN1CCOCC1 | cell-free assay | – | – | 0.5 µM | remaining signal | 87.7%
CCCCNc1ncc2c(-c3ccc(F)cc3)nn(C[C@H]3CC[C@H](N)CC3)c2n1 | target engagement in cells | inhibitor | chemoproteomics | 20 mM | inhibition | 94.8%
O=C(NS(=O)(=O)c1ccc(NCC2CCOCC2)c([N+](=O)[O-])c1)c1ccc(N2CCN(Cc3ccc(C(F)(F)F)cc3-c3ccc(Cl)cc3)CC2)cc1Oc1cnc2[nH]ccc2c1 | cell-free assay | – | competition with immobilised ligand | 1 µM | remaining binding | 100%
O=C(Nc1cnn(-c2csc(C(=O)NC3COC3)c2)c1)Nc1ccccc1Cl | enzyme activity | inhibitor | – | 5 µM | remaining activity | 101%
CC(=O)c1c(NS(C)(=O)=O)c2cc(-c3ccc(Cl)cc3)c(-c3ccc(Cl)cc3Cl)nc2n(C)c1=O | cell-free assay | – | competition with immobilised ligand | 1 µM | remaining binding | 100%
COc1cc(Nc2cnc(C#N)c(O[C@H](C)CN(C)C)n2)ncc1-c1cnn(C)c1 | enzyme activity | inhibitor | radiometric | 1 µM | remaining activity | 110%
